What was measured:
[1] = biological target: human VCAM1; experiment: SPR measurement of peptide-VCAM1 binding; conditions: for ∣ΔΔGB∣: ∣ΔGB,trans – ΔGB,cis∣ from SPR values
Outline: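 Peptide-functionalised gold sensor chips, with three sensors per ligand and ligand density measured by variable angle spectroscopic ellipsometry. Chip-bound peptide was conditioned to cis or trans isomer, then exposed to human VCAM1 at 0.01–1 mg mL−1 in PBS. KD was determined for each isomer.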

[2] = test system: VCAM1^+ BMECs; type: cell-based, human; conditions: for co-localization of the cis isomer with anti-VCAM1 antibody: VCAM1^+ BMECs, confocal microscopy

Substance	KD,trans/KD,cis ([1]; affinity shift between trans and cis isomers, SPR)	∣ΔΔGB∣ [1]	binding to BMECs in trans configuration ([2]; BMEC labelling, fluorescence microscopy)	co-localization of the cis isomer with anti-VCAM1 antibody [2]
cycloAZOB[G-VHAKQHRN-K*] (sidechain bridge or staple)	~ 130	2.93	negligible binding	clear co-localization
cycloAZOB[G-VHAKQHRN-K*]-K(Biotin) (sidechain bridge or staple)				co-localization with anti-VCAM1 antibodies in cis configuration
cycloAZOB[G-VHNKQHRP-K*] (sidechain bridge or staple)		1.84		
cycloAZOB[G-VHPKQHRP-K*] (sidechain bridge or staple)		1.52		
cycloAZOB[G-VHPKQHRS-K*] (sidechain bridge or staple)		2.52		
